# Measured values: ChEMBL document CHEMBL4689842, “EUbOPEN Chemogenomics Library wave 1” (2021)
# Tested on: Fibroblast
# Assay: Multiplex assay against human fibroblast
# Assay type: toxicity, cell-based
# In short: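 Tubulin, mitochondrial-mass and membrane-permeability phenotypes are per cents of healthy-nucleus cells. Cells were gated by CellPathfinder machine learning into Hoechst high-intensity objects or normal cells, normal cells into healthy, pyknosed or fragmented nuclei, and pyknosed cells into mitotic or apoptotic. Before that, live cells stained at seeding with Hoechst33342, BioTracker Green Microtubule Cytoskeleton Dye, MitoTracker Red and Annexin V Alexa Fluor 680 were imaged on a CQ1 microscope at 37°C and 5% CO2 after compound addition.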
# [1] = 12 h, 1 µM, compound concentration 1 uM, replicate 1
# [2] = 12 h, 1 µM, compound concentration 1 uM, replicate 2
# [3] = 12 h, 10 µM, compound concentration 10 uM, replicate 1
# [4] = 12 h, 10 µM, compound concentration 10 uM, replicate 2
# [5] = 24 h, 1 µM, compound concentration 1 uM, replicate 1
# [6] = 24 h, 1 µM, compound concentration 1 uM, replicate 2
# [7] = 24 h, 10 µM, compound concentration 10 uM, replicate 1
# [8] = 24 h, 10 µM, compound concentration 10 uM, replicate 2
# [9] = 48 h, 1 µM, compound concentration 1 uM, replicate 1
# [10] = 48 h, 1 µM, compound concentration 1 uM, replicate 2
# [11] = 48 h, 10 µM, compound concentration 10 uM, replicate 1
# [12] = 48 h, 10 µM, compound concentration 10 uM, replicate 2
structure (smiles),measurement,setting,value
N#Cc1cccc(C(=O)Nc2cc(-c3ccccc3)nn2-c2ccccc2)c1,Population Apoptotic (%),[1],66%
same,Population Fragmented Nuclei (%),[1],21%
same,Population Healthy Nuclei (%),[1],48%
same,Population Hoechst High Intensity Objects (%),[1],11%
same,Population Membrane Permeable-Phenotype (%),[1],22%
same,Population Mitochondria Different-Phenotype (%),[1],6%
same,Population Mitotic Cells (%),[1],34%
same,Population Normal (%),[1],88%
same,Population Pyknosed Nuclei (%),[1],30%
same,Population Tubulin-Different-Phenotype (%),[1],48%
same,Total Cell Count,[1],186
same,Population Apoptotic (%),[2],16%
same,Population Fragmented Nuclei (%),[2],5%
same,Population Healthy Nuclei (%),[2],84%
same,Population Hoechst High Intensity Objects (%),[2],3%
same,Population Membrane Permeable-Phenotype (%),[2],6%
same,Population Mitochondria Different-Phenotype (%),[2],8%
same,Population Mitotic Cells (%),[2],83%
same,Population Normal (%),[2],96%
same,Population Pyknosed Nuclei (%),[2],10%
same,Population Tubulin-Different-Phenotype (%),[2],16%
same,Total Cell Count,[2],59
same,Population Apoptotic (%),[3],50%
same,Population Fragmented Nuclei (%),[3],15%
same,Population Healthy Nuclei (%),[3],42%
same,Population Hoechst High Intensity Objects (%),[3],8%
same,Population Membrane Permeable-Phenotype (%),[3],23%
same,Population Mitochondria Different-Phenotype (%),[3],15%
same,Population Mitotic Cells (%),[3],50%
same,Population Normal (%),[3],91%
same,Population Pyknosed Nuclei (%),[3],42%
same,Population Tubulin-Different-Phenotype (%),[3],82%
same,Total Cell Count,[3],134
same,Population Apoptotic (%),[4],45%
same,Population Fragmented Nuclei (%),[4],9%
same,Population Healthy Nuclei (%),[4],60%
same,Population Hoechst High Intensity Objects (%),[4],9%
same,Population Membrane Permeable-Phenotype (%),[4],15%
same,Population Mitochondria Different-Phenotype (%),[4],84%
same,Population Mitotic Cells (%),[4],55%
same,Population Normal (%),[4],90%
same,Population Pyknosed Nuclei (%),[4],30%
same,Population Tubulin-Different-Phenotype (%),[4],97%
same,Total Cell Count,[4],72
same,Population Apoptotic (%),[5],47%
same,Population Fragmented Nuclei (%),[5],17%
same,Population Healthy Nuclei (%),[5],49%
same,Population Hoechst High Intensity Objects (%),[5],8%
same,Population Membrane Permeable-Phenotype (%),[5],34%
same,Population Mitochondria Different-Phenotype (%),[5],6%
same,Population Mitotic Cells (%),[5],52%
same,Population Normal (%),[5],91%
same,Population Pyknosed Nuclei (%),[5],33%
same,Population Tubulin-Different-Phenotype (%),[5],69%
same,Total Cell Count,[5],180
same,Population Apoptotic (%),[6],14%
same,Population Fragmented Nuclei (%),[6],3%
same,Population Healthy Nuclei (%),[6],86%
same,Population Hoechst High Intensity Objects (%),[6],4%
same,Population Membrane Permeable-Phenotype (%),[6],1%
same,Population Mitochondria Different-Phenotype (%),[6],8%
same,Population Mitotic Cells (%),[6],85%
same,Population Normal (%),[6],95%
same,Population Pyknosed Nuclei (%),[6],10%
same,Population Tubulin-Different-Phenotype (%),[6],7%
same,Total Cell Count,[6],68
same,Population Apoptotic (%),[7],45%
same,Population Fragmented Nuclei (%),[7],20%
same,Population Healthy Nuclei (%),[7],39%
same,Population Hoechst High Intensity Objects (%),[7],6%
same,Population Membrane Permeable-Phenotype (%),[7],36%
same,Population Mitochondria Different-Phenotype (%),[7],4%
same,Population Mitotic Cells (%),[7],54%
same,Population Normal (%),[7],93%
same,Population Pyknosed Nuclei (%),[7],39%
same,Population Tubulin-Different-Phenotype (%),[7],93%
same,Total Cell Count,[7],119
same,Population Apoptotic (%),[8],42%
same,Population Fragmented Nuclei (%),[8],9%
same,Population Healthy Nuclei (%),[8],67%
same,Population Membrane Permeable-Phenotype (%),[8],30%
same,Population Mitochondria Different-Phenotype (%),[8],71%
same,Population Mitotic Cells (%),[8],57%
same,Population Pyknosed Nuclei (%),[8],22%
same,Population Tubulin-Different-Phenotype (%),[8],95%
same,Total Cell Count,[8],66
same,Population Apoptotic (%),[9],57%
same,Population Fragmented Nuclei (%),[9],31%
same,Population Healthy Nuclei (%),[9],44%
same,Population Hoechst High Intensity Objects (%),[9],12%
same,Population Membrane Permeable-Phenotype (%),[9],26%
same,Population Mitochondria Different-Phenotype (%),[9],3%
same,Population Mitotic Cells (%),[9],42%
same,Population Normal (%),[9],87%
same,Population Pyknosed Nuclei (%),[9],24%
same,Population Tubulin-Different-Phenotype (%),[9],50%
same,Total Cell Count,[9],166
same,Population Apoptotic (%),[10],0%
same,Population Fragmented Nuclei (%),[10],28%
same,Population Healthy Nuclei (%),[10],69%
same,Population Hoechst High Intensity Objects (%),[10],8%
same,Population Membrane Permeable-Phenotype (%),[10],12%
same,Population Mitochondria Different-Phenotype (%),[10],5%
same,Population Mitotic Cells (%),[10],100%
same,Population Normal (%),[10],91%
same,Population Pyknosed Nuclei (%),[10],1%
same,Population Tubulin-Different-Phenotype (%),[10],57%
same,Total Cell Count,[10],112
same,Population Apoptotic (%),[11],41%
same,Population Fragmented Nuclei (%),[11],30%
same,Population Healthy Nuclei (%),[11],40%
same,Population Hoechst High Intensity Objects (%),[11],12%
same,Population Membrane Permeable-Phenotype (%),[11],28%
same,Population Mitochondria Different-Phenotype (%),[11],4%
same,Population Mitotic Cells (%),[11],58%
same,Population Normal (%),[11],87%
same,Population Pyknosed Nuclei (%),[11],28%
same,Population Tubulin-Different-Phenotype (%),[11],95%
same,Total Cell Count,[11],126
same,Population Apoptotic (%),[12],23%
same,Population Fragmented Nuclei (%),[12],45%
same,Population Healthy Nuclei (%),[12],45%
same,Population Hoechst High Intensity Objects (%),[12],34%
same,Population Membrane Permeable-Phenotype (%),[12],25%
same,Population Mitochondria Different-Phenotype (%),[12],1%
same,Population Mitotic Cells (%),[12],76%
same,Population Normal (%),[12],65%
same,Population Pyknosed Nuclei (%),[12],9%
same,Total Cell Count,[12],214
